What was measured:
MS2 coat protein [1] = assay: apparent Kd, MS2 coat protein; higher = weaker binding; RNA-MaP array; theophylline 2 mM where present
Summary of the method: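 Stalled E. coli RNA polymerase transcribed each design on Illumina sequencing-chip clusters. The clusters were titrated with SNAP-549-labelled MS2 coat protein, starting at 0.7 or 1.5 nM and doubling up to 3 µM, first without ligand and then with constant ligand, in 100 mM Tris-HCl pH 7.5, 80 mM KCl, 4 mM MgCl2, BSA, DTT, yeast tRNA and Tween-20. Green signal was normalised to red-channel RNA signal and to the control-cluster median Fmax. The apparent Kd is the median of filtered binding-curve fits made for each cluster.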

MS2 coat protein [2] = assay: apparent Kd, MS2 coat protein; higher = weaker binding; RNA-MaP array
Summary of the method: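 Fluorescently labeled MS2 coat protein, from 1.5 nM to 3 μM, was incubated at room temperature with designed RNAs transcribed on an Illumina sequencing chip from sequenced DNA templates. Times ran from 0.8–1.5 h at the lowest concentrations to 10–20 min at the highest, in Tris-HCl pH 7.5 buffer with KCl, MgCl2, BSA, DTT, tRNA and Tween20, with or without input ligand. Each apparent Kd is the median of per-cluster binding-curve fits, and designs with fewer than 10 measured clusters were excluded.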

[3] = designed as: OFF switch for theophylline, no ligand
[4] = ligand present: theophylline, designed as: OFF switch for theophylline
[5] = designed as: ON switch for theophylline, no ligand
[6] = ligand present: theophylline, designed as: ON switch for theophylline
[7] = designed as: ON switch for flavin mononucleotide, no ligand
[8] = ligand present: flavin mononucleotide, designed as: ON switch for flavin mononucleotide
[9] = designed as: OFF switch for flavin mononucleotide, no ligand
[10] = ligand present: flavin mononucleotide, designed as: OFF switch for flavin mononucleotide

Sequence: UCGCAUUGCUGCGAUACCAGACAUGAGGAUCACCCAUGUACCAAGGUACGAAAAUAACAUGUCCCUUGGCAGCGCAGCAAUGCGU
- apparent Kd (MS2 coat protein [1]; [3]): 12.8 nM
- apparent Kd (MS2 coat protein [1]; [4]): 322 nM

Sequence: UCACGAGGCCUGGAUACCAGCGACAUGAGGAUCACCCAUGUAUGAGGAUCAGCCAUGUUAUGCCCUUGGCAGCCACGAAGGUCAU
- apparent Kd (MS2 coat protein [1]; [3]): 14.6 nM
- apparent Kd (MS2 coat protein [1]; [4]): 94.5 nM

Sequence: GUCAGUAGAACAGAUACCAGUCAAAAGCUGUGAUCUCAUAACAUGAGGAUCACCCAUGUUGACCCUUGGCAGCUGUGGGCGAGGG
- apparent Kd (MS2 coat protein [1]; [3]): 19.6 nM
- apparent Kd (MS2 coat protein [1]; [4]): 64.6 nM

Sequence: UACAUGAGGAUCACCCAUGUAUGAAUAGAUACCAGAUAAAAUAAGGUCCCUUGGCAGCUAGUGAAUAAAGGGUGGGUAAAAUAAU
- apparent Kd (MS2 coat protein [1]; [3]): 9.22 nM
- apparent Kd (MS2 coat protein [1]; [4]): 9.51 nM

Sequence: GAUCCUCAUACGGAUACCAGCGAAUAACAUGAGGAUCACCCAUGUAAUAAAGAAAAUAAAUGCCCUUGGCAGCCGAAUAGAUAGU
- apparent Kd (MS2 coat protein [1]; [5]): 166 nM
- apparent Kd (MS2 coat protein [1]; [6]): 69.4 nM

Sequence: AAACUGGGUGUAAAAUAAAUAAUCACUGAUACCAGACUAUAGUAUGUCCCUUGGCAGCAGAAACAUGAGGAUCACCCAUGUAAUA
- apparent Kd (MS2 coat protein [1]; [3]): 21.7 nM
- apparent Kd (MS2 coat protein [1]; [4]): 21.3 nM

Sequence: UUCUACAUGAGGAUCACCCAUGUGGGUGAUACCAGCACUUUUUGGUGCCCUUGGCAGCACAUGAGAAUACCGUACGAUCGGUGAU
- apparent Kd (MS2 coat protein [1]; [5]): 376 nM
- apparent Kd (MS2 coat protein [1]; [6]): 615 nM

Sequence: GCACCAGGUACGGAUACCAGCUGCCAUAGUUACAUGAGGAUCACCCAUGUGAUCUAUUGUAGCCCUUGGCAGCUGUACCUGGUGC
- apparent Kd (MS2 coat protein [1]; [5]): 104 nM
- apparent Kd (MS2 coat protein [1]; [6]): 92.4 nM

Sequence: UUUGAAAUAACAGAUACCAGCGUGUUAUAAAACAUGAGGAUCACCCAUGUAGUGAUCAAGCGCCCUUGGCAGCUGGUAUUUUAGG
- apparent Kd (MS2 coat protein [1]; [5]): 85.4 nM
- apparent Kd (MS2 coat protein [1]; [6]): 196 nM

Sequence: AAGGGUGAGUCUCUAAUCCGUUUGACGGAUACCAGCGAGAGAUAUCGCCCUUGGCAGCCGACGACAUGAGGAUCACCCAUGUAAA
- apparent Kd (MS2 coat protein [1]; [3]): 14.7 nM
- apparent Kd (MS2 coat protein [1]; [4]): 17.2 nM

Sequence: ACCAUGUAAUCAGAUACCAGACAUCUUUUAAAUCAUAUUACAUGAGGAUCACCCAUGUUGGUCCCUUGGCAGCUGAAAUAUUUUU
- apparent Kd (MS2 coat protein [1]; [5]): 205 nM
- apparent Kd (MS2 coat protein [1]; [6]): 46.4 nM

Sequence: CUCUGAGUGAGCAAUCACUCAGAGGCGGAUACCAGCGAGGUCCAUCGCCCUUGGCAGCCGAACAUGAGGAUCACCCAUGUCGGUA
- apparent Kd (MS2 coat protein [1]; [5]): 10.1 nM
- apparent Kd (MS2 coat protein [1]; [6]): 16.6 nM

Sequence: CACUUCAUAAUAGGAUAUCAUGGAUGACAUGAGGAUCACCCAUGUCCGCACUCUUCAACUACACGUGAGAAGGAUUCGCGGGUC
- apparent Kd (MS2 coat protein [2]; [7]): 194 nM
- apparent Kd (MS2 coat protein [2]; [8]): 130 nM

Sequence: AUUACCCCAUGAGGAUAUCCAAUAAGGAGAGACAUGAGGAUCACCCAUGUCGACGGACGCAUACAGGAGAAGGCAUGGACUAGC
- apparent Kd (MS2 coat protein [2]; [7]): 13.6 nM
- apparent Kd (MS2 coat protein [2]; [8]): 7.54 nM

Sequence: GGAAGUAGAUGUCAGGAUAUCAAAAGCAUAACAUGAGGAUCACCCAUGUCCAAAAGGCAGAGAAUUGAGAAGGGACGUAGGUUACA
- apparent Kd (MS2 coat protein [2]; [7]): 42.2 nM
- apparent Kd (MS2 coat protein [2]; [8]): 14.4 nM

Sequence: ACAAAGACAGGAUAUACAAAUUACAACUAAUCAAGGAAAAGACAUGAGGAUCACCCAUGUAGAAGGGUCAAUAA
- apparent Kd (MS2 coat protein [2]; [9]): 26.9 nM
- apparent Kd (MS2 coat protein [2]; [10]): 20.5 nM

Sequence: GACGUGGAGUCAGGAUAUCGACGACAUUCUUAGCGAGAAGGGACCUAGCUUAGAUCAACAUGAGGAUCACCCAUGUCGAGUUUC
- apparent Kd (MS2 coat protein [2]; [9]): 21.7 nM
- apparent Kd (MS2 coat protein [2]; [10]): 20.4 nM

Sequence: UUCCCUGCUUAGGAUAUCUAGACAAGACGGUCAAGAGAAGGAAGUACAUGAGGAUCACCCAUGUUUAGCAUGAA
- apparent Kd (MS2 coat protein [2]; [9]): 10.5 nM
- apparent Kd (MS2 coat protein [2]; [10]): 14.2 nM

Sequence: GUUCGUCCUACGGCCGCCACUAAAACACAUGAGGAUCACCCAUGUUAGUAUCCUGGCUGGUGUGAUAGGACCGGGUAGGGAAGAA
- apparent Kd (MS2 coat protein [2]; designed as: OFF switch for tryptophan, no ligand): 12.1 nM
- apparent Kd (MS2 coat protein [2]; ligand present: tryptophan, designed as: OFF switch for tryptophan): 24.1 nM

Sequence: AUCUAGUGCCUCAAGGAUAUGCACAGAGAGACAUGAGGAUCACCCAUGUAACAAGCAUGCUCAACGCAGAAGGUGACACUUAAGAU
- apparent Kd (MS2 coat protein [2]; [7]): 39.2 nM
- apparent Kd (MS2 coat protein [2]; [8]): 12.7 nM

Sequence: GUUAUCUCAUGUUCGACGGACAUGAGGAUCACCCAUGUACCUUAGGAUAUUGAUGAAAUAUGGCGCAAGAAGGAAGGUAACGCU
- apparent Kd (MS2 coat protein [2]; [9]): 6.47 nM
- apparent Kd (MS2 coat protein [2]; [10]): 7.52 nM

Sequence: AUAGAAAAUGUAAGGAUAUAUCGAAACAAUAAACGAAAGAAGGAACAUGAGGAUCACCCAUGUAAAGUAAUAAA
- apparent Kd (MS2 coat protein [2]; [9]): 10.3 nM
- apparent Kd (MS2 coat protein [2]; [10]): 9.25 nM
